# ChEMBL document CHEMBL5724801, “EUbOPEN Chemogenomics Library - Multiplex” (2024)
# “And” between values parts separate entries of the source, which are not always exact repeats. Equal entries are not always repeated.
# Test system: U2OS
# Test: Multiplex assay against U2OS
# Format: toxicity, cell-based
# Details: human
# Summary of the method: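 Per cents of healthy-nucleus cells form the tubulin, mitochondrial-mass and membrane-permeability phenotype values. Live cells were stained at seeding with Hoechst33342, BioTracker Green Microtubule Cytoskeleton Dye, MitoTracker Red and Annexin V Alexa Fluor 680. After compound addition they were imaged on a CQ1 microscope at 37°C and 5% CO2, and CellPathfinder machine-learning gating split them into Hoechst high-intensity objects or normal cells, normal cells into healthy, pyknosed or fragmented nuclei, and pyknosed cells into mitotic or apoptotic.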
# [1] = 12 h, 1 µM, compound concentration 1 uM
# [2] = 12 h, 10 µM, compound concentration 10 uM
# [3] = 24 h, 1 µM, compound concentration 1 uM
# [4] = 24 h, 10 µM, compound concentration 10 uM
# [5] = 48 h, 1 µM, compound concentration 1 uM
# [6] = 48 h, 10 µM, compound concentration 10 uM
smiles,measurement,setting,value
CC(C)c1noc(N2CCC(COc3ccc(-c4ccc(S(C)(=O)=O)cc4)nc3)CC2)n1 [GSK-1292263],Population Apoptotic (%),[1],72% and 100%
same,Population Fragmented Nuclei (%),[1],27% and 16%
same,Population Healthy Nuclei (%),[1],62% and 77%
same,Population Hoechst High Intensity Objects (%),[1],2% and 1%
same,Population Membrane Permeable-Phenotype (%),[1],3% and 4%
same,Population Mitochondria Different-Phenotype (%),[1],2% and 0%
same,Population Normal (%),[1],97% and 98%
same,Population Pyknosed Nuclei (%),[1],10% and 5%
same,Population Tubulin-Different-Phenotype (%),[1],0% and 2%
same,Total Cell Count,[1],177 and 114
same,Population Apoptotic (%),[2],90% and 100%
same,Population Fragmented Nuclei (%),[2],31% and 20%
same,Population Healthy Nuclei (%),[2],60% and 73%
same,Population Hoechst High Intensity Objects (%),[2],2% and 0%
same,Population Membrane Permeable-Phenotype (%),[2],10%
same,Population Mitochondria Different-Phenotype (%),[2],6% and 8%
same,Population Mitotic Cells (%),[2],10% and 0%
same,Population Normal (%),[2],97% and 100%
same,Population Pyknosed Nuclei (%),[2],7% and 5%
same,Population Tubulin-Different-Phenotype (%),[2],6%
same,Total Cell Count,[2],262 and 134
same,Population Apoptotic (%),[3],63% and 66%
same,Population Fragmented Nuclei (%),[3],32% and 15%
same,Population Healthy Nuclei (%),[3],57% and 77%
same,Population Hoechst High Intensity Objects (%),[3],1% and 0%
same,Population Membrane Permeable-Phenotype (%),[3],5% and 2%
same,Population Mitochondria Different-Phenotype (%),[3],2%
same,Population Mitotic Cells (%),[3],36% and 33%
same,Population Normal (%),[3],98% and 99%
same,Population Pyknosed Nuclei (%),[3],9% and 6%
same,Population Tubulin-Different-Phenotype (%),[3],3% and 1%
same,Total Cell Count,[3],236 and 145
same,Population Apoptotic (%),[4],92% and 66%
same,Population Fragmented Nuclei (%),[4],25% and 15%
same,Population Healthy Nuclei (%),[4],65% and 75%
same,Population Hoechst High Intensity Objects (%),[4],0% and 2%
same,Population Membrane Permeable-Phenotype (%),[4],10% and 6%
same,Population Mitochondria Different-Phenotype (%),[4],3% and 5%
same,Population Normal (%),[4],99% and 97%
same,Population Pyknosed Nuclei (%),[4],9% and 8%
same,Population Tubulin-Different-Phenotype (%),[4],3% and 2%
same,Total Cell Count,[4],284 and 143
same,Population Apoptotic (%),[5],77% and 90%
same,Population Fragmented Nuclei (%),[5],23% and 15%
same,Population Healthy Nuclei (%),[5],69% and 74%
same,Population Hoechst High Intensity Objects (%),[5],2% and 1%
same,Population Membrane Permeable-Phenotype (%),[5],3% and 6%
same,Population Mitochondria Different-Phenotype (%),[5],3% and 2%
same,Population Mitotic Cells (%),[5],22% and 10%
same,Population Normal (%),[5],97% and 98%
same,Population Pyknosed Nuclei (%),[5],6% and 10%
same,Population Tubulin-Different-Phenotype (%),[5],2% and 1%
same,Total Cell Count,[5],339 and 201
same,Population Apoptotic (%),[6],87% and 83%
same,Population Fragmented Nuclei (%),[6],22% and 12%
same,Population Healthy Nuclei (%),[6],68% and 77%
same,Population Hoechst High Intensity Objects (%),[6],4% and 1%
same,Population Membrane Permeable-Phenotype (%),[6],6% and 5%
same,Population Mitochondria Different-Phenotype (%),[6],2% and 4%
same,Population Mitotic Cells (%),[6],12% and 16%
same,Population Normal (%),[6],95% and 98%
same,Population Pyknosed Nuclei (%),[6],9%
same,Population Tubulin-Different-Phenotype (%),[6],2% and 4%
same,Total Cell Count,[6],354 and 189
O=S(=O)(c1ccccc1)c1cnc2c(N3CCNCC3)cccc2c1 [INTEPIRDINE],Population Apoptotic (%),[1],76% and 70%
same,Population Fragmented Nuclei (%),[1],23% and 17%
same,Population Healthy Nuclei (%),[1],68% and 71%
same,Population Hoechst High Intensity Objects (%),[1],1% and 0%
same,Population Membrane Permeable-Phenotype (%),[1],6% and 7%
same,Population Mitochondria Different-Phenotype (%),[1],3% and 6%
same,Population Mitotic Cells (%),[1],23% and 30%
same,Population Normal (%),[1],98% and 100%
same,Population Pyknosed Nuclei (%),[1],7% and 11%
same,Population Tubulin-Different-Phenotype (%),[1],4% and 7%
same,Population Apoptotic (%),[2],58% and 85%
same,Population Fragmented Nuclei (%),[2],25% and 10%
same,Population Healthy Nuclei (%),[2],61% and 79%
same,Population Hoechst High Intensity Objects (%),[2],3% and 2%
same,Population Membrane Permeable-Phenotype (%),[2],23% and 12%
same,Population Mitochondria Different-Phenotype (%),[2],11% and 13%
same,Population Mitotic Cells (%),[2],41% and 14%
same,Population Normal (%),[2],96% and 97%
same,Population Pyknosed Nuclei (%),[2],12% and 10%
same,Population Tubulin-Different-Phenotype (%),[2],14% and 10%
same,Total Cell Count,[2],204 and 139
same,Population Apoptotic (%),[3],80% and 69%
same,Population Fragmented Nuclei (%),[3],22% and 14%
same,Population Healthy Nuclei (%),[3],67% and 73%
same,Population Hoechst High Intensity Objects (%),[3],2% and 0%
same,Population Membrane Permeable-Phenotype (%),[3],7% and 3%
same,Population Mitochondria Different-Phenotype (%),[3],2% and 3%
same,Population Mitotic Cells (%),[3],19% and 30%
same,Population Normal (%),[3],97% and 99%
same,Population Pyknosed Nuclei (%),[3],9% and 12%
same,Population Tubulin-Different-Phenotype (%),[3],4% and 1%
same,Total Cell Count,[3],319 and 108
same,Population Apoptotic (%),[4],72% and 77%
same,Population Fragmented Nuclei (%),[4],23% and 10%
same,Population Healthy Nuclei (%),[4],60% and 77%
same,Population Hoechst High Intensity Objects (%),[4],3% and 0%
same,Population Membrane Permeable-Phenotype (%),[4],17% and 10%
same,Population Mitochondria Different-Phenotype (%),[4],14% and 17%
same,Population Mitotic Cells (%),[4],27% and 22%
same,Population Normal (%),[4],96% and 99%
same,Population Pyknosed Nuclei (%),[4],16% and 11%
same,Population Tubulin-Different-Phenotype (%),[4],10% and 6%
same,Total Cell Count,[4],233 and 156
same,Population Apoptotic (%),[5],89% and 76%
same,Population Fragmented Nuclei (%),[5],15% and 13%
same,Population Healthy Nuclei (%),[5],70% and 68%
same,Population Hoechst High Intensity Objects (%),[5],3%
same,Population Membrane Permeable-Phenotype (%),[5],6% and 3%
same,Population Mitochondria Different-Phenotype (%),[5],4% and 2%
same,Population Mitotic Cells (%),[5],10% and 23%
same,Population Normal (%),[5],96%
same,Population Pyknosed Nuclei (%),[5],14% and 18%
same,Population Tubulin-Different-Phenotype (%),[5],4% and 2%
same,Total Cell Count,[5],416 and 148
same,Population Apoptotic (%),[6],78% and 95%
same,Population Fragmented Nuclei (%),[6],22% and 13%
same,Population Healthy Nuclei (%),[6],59% and 75%
same,Population Hoechst High Intensity Objects (%),[6],4% and 2%
same,Population Membrane Permeable-Phenotype (%),[6],15% and 10%
same,Population Mitochondria Different-Phenotype (%),[6],7% and 12%
same,Population Normal (%),[6],95% and 97%
same,Population Pyknosed Nuclei (%),[6],17% and 11%
same,Population Tubulin-Different-Phenotype (%),[6],6% and 4%
same,Total Cell Count,[6],302 and 201
